From ChEMBL document CHEMBL4477209, “Indole-2-carboxamide-based MmpL3 Inhibitors Show Exceptional Antitubercular Activity in an Animal Model of Tuberculosis Infection” (J Med Chem, 2016)
Values after ≈ are worked out from the molar mass of the structure shown. Active and inactive are the calls of the source. The calls are words filed in the database; no cut-off is given here.

Experiments:
[1] = target: T1, Aryl hydrocarbon receptor (Homo sapiens, UniProt P35869); assay: Transactivation of AhR (unknown origin) assessed as upregulation of CYP1A2; assay type: ADME
T1 sequence (P35869 whole entry): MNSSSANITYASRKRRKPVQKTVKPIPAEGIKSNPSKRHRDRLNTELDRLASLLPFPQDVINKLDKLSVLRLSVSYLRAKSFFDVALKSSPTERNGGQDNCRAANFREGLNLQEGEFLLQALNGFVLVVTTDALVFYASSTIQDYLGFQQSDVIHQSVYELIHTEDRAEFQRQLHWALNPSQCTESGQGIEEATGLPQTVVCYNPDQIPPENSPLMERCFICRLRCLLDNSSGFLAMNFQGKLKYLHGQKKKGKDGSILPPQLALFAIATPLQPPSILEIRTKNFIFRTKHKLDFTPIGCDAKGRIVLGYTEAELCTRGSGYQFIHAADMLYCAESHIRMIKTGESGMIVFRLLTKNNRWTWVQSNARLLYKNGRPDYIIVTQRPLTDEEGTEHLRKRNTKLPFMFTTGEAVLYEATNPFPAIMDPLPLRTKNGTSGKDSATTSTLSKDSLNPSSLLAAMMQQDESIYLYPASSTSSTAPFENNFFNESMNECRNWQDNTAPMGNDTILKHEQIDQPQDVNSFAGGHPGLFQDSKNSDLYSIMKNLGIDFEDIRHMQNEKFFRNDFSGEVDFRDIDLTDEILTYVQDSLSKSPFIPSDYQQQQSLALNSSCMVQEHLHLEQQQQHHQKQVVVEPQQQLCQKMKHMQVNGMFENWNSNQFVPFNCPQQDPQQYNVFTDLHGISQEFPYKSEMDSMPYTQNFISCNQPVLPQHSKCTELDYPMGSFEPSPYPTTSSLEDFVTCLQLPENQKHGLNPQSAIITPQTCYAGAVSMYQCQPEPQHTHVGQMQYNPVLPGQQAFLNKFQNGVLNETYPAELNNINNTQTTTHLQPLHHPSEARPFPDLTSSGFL
In short: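 Nuclear receptor reporter-gene induction assay, with reporters coupled to PXR, CAR or AhR. Compound was tested at 0.1–1, 3 and 8 μg/mL. Positive controls were rifampin for PXR, CITCO for CAR and 3-methylcholanthrene for AhR.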

[2] = tested on: Mycobacterium tuberculosis H37Rv; assay: Inhibition of MmpL3 in clinical isolates of drug sensitive Mycobacterium tuberculosis H37Rv after 7 to 14 days by alamar blue assay
[3] = tested on: Mycobacterium tuberculosis; assay: Antimycobacterial activity against Mycobacterium tuberculosis H37Rv grown on serum isolated from 100 mg/kg, po treated BALB/c mouse for 30 to 120 mins assessed as reduction in bacterial growth followed by bacterial addition incubated for 7 days by alamar blue reagent based serum inhibition titration assay; assay type: functional, organism-based
In short: (§1)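 Six-week-old female BALB/c mice (20 g) given one oral dose as suspension in 0.5% CMC in water; isoniazid 10 mg/kg as positive control, vehicle as negative. Serum collected at 30, 60 and 120 min, pooled from three mice per time point, 2-fold serially diluted. 10^4 CFU H37Rv added per well, 7 days at 37 °C. alamarBlue added for 16−18 h, fluorescence read at Ex544/Em590 and plotted against serum titration.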

[4] = Oral bioavailability in BALB/c mouse at 100 mg/kg administered for 30 to 120 mins followed by Mycobacterium tuberculosis H37Rv addition to compound treated serum incubated for 7 days by alamar blue reagent based serum inhibition titration assay; assay type: ADME, organism-based; conditions: in vivo; in short: as §1
[5] = Selectivity index, ratio of IC50 for african green monkey Vero cells to MIC for clinical isolates of Mycobacterium tuberculosis; assay type: toxicity; conditions: read-out: Selectivity Index
[6] = tested on: Vero; assay: Cytotoxicity against african green monkey Vero cells; assay type: cell-based; conditions: Chlorocebus sabaeus
[7] = tested on: Mycobacterium tuberculosis; assay: Inhibition of MmpL3 in clinical isolates of drug sensitive Mycobacterium tuberculosis V4207 after 7 to 14 days by alamar blue assay
[8] = Oral bioavailability in BALB/c mouse at 100 mg/kg administered as single dose for 30 to 120 mins followed by Mycobacterium tuberculosis H37Rv addition to compound treated serum incubated for 7 days by alamar blue reagent based serum inhibition titration assay; assay type: ADME, organism-based; conditions: in vivo; in short: as §1
[9] = tested on: Mycobacterium tuberculosis; assay: Antimycobacterial activity against Mycobacterium tuberculosis H37Rv grown on serum of 100 mg/kg, po treated BALB/c mouse for 30 to 120 mins assessed as reduction in bacterial growth followed by bacterial addition incubated for 7 days by alamar blue reagent based serum inhibition titration assay; assay type: functional, organism-based; in short: as §1

Structure (SMILES)	MIC90 [2]	also measured
Cc1ccc2cc3c(ccc4ccccc43)c3c2c1CC3 [3-METHYLCHOLANTHRENE]		Activity [1]: Active
Cc1cc(C)c2cc(C(=O)NC3CCCCCCC3)[nH]c2c1	0.013 µM (≈ 0.00388 µg/mL)	
O=C(NC1CCCCCCC1)c1cc2c(Cl)cc(Cl)cc2[nH]1	0.011 µM (≈ 0.00373 µg/mL)	Activity [3]: Active; Drug uptake [4]: Active; selectivity ratio [5]: 2140 to 4270; IC50 [6]: 23.5 to 47 µM; MIC [7]: 11 µM (≈ 3.73 µg/mL)
Cc1cc(C)c2cc(CNC(=O)C3CCCCCC3)[nH]c2c1	54 µM (≈ 16.1 µg/mL)	
CC1(C)[C@H]2CC[C@@]1(C)[C@H](NC(=O)c1cc3c(Cl)cc(Cl)cc3[nH]1)C2	0.043 µM (≈ 0.0157 µg/mL)	
O=C(NC1CCC2(CCCCC2)CC1)c1cc2c(F)cc(F)cc2[nH]1	0.003 µM (≈ 0.00104 µg/mL)	Drug uptake [8]: Not Active; Activity [9]: inactive
Cc1cccc2cc(C(=O)NC3CCCCCCC3)[nH]c12	3.5 µM (≈ 0.995 µg/mL)	
CCCCCCCCNC(=O)c1cc2c(Cl)cc(Cl)cc2[nH]1	> 300 µM	
O=C(NC12CC3CC(CC(C3)C1)C2)c1cc2ccc(Br)cc2[nH]1	0.042 µM (≈ 0.0157 µg/mL)	
C[C@@H]1[C@@H](NC(=O)c2cc3c(F)cc(F)cc3[nH]2)C[C@H]2C[C@@H]1C2(C)C	0.19 µM (≈ 0.0632 µg/mL)	
CC(C)=CCC/C(C)=C/CNC(=O)c1cc2c(F)cc(F)cc2[nH]1	> 192 µM	
C[C@@H](NC(=O)c1cc2c(Cl)cc(Cl)cc2[nH]1)C1CCCCC1	5.9 µM (≈ 2 µg/mL)	
CCCCCCCNC(=O)c1cc2c(Cl)cc(Cl)cc2[nH]1	> 300 µM	
Cc1cccc2[nH]c(C(=O)NC3CCCCCC3)cc12	0.93 µM (≈ 0.251 µg/mL)	
CN1C2CCCC1CC(NC(=O)c1cc3c(Cl)cc(Cl)cc3[nH]1)C2 (configuration not stated)	10.9 µM (≈ 3.99 µg/mL)	
Cc1cc(C)c2[nH]c(C(=O)NC3CCCCCCC3)cc2c1	0.21 µM (≈ 0.0627 µg/mL)	
C[C@@H]1[C@H]2C[C@@H](C[C@H]1NC(=O)c1cc3c(Cl)cc(Cl)cc3[nH]1)C2(C)C	0.021 µM (≈ 0.00767 µg/mL)	Activity [3]: Active; Drug uptake [4]: Active; selectivity ratio [5]: 2080; IC50 [6]: 43.8 µM; MIC [7]: 43 µM (≈ 15.7 µg/mL)
O=C(NC1CCCCCCC1)c1cc2ccc(Br)cc2[nH]1	0.09 µM (≈ 0.0314 µg/mL)	
Cc1cc(C)c2[nH]c(C(=O)NC3CCCCCC3)cc2c1	3.5 µM (≈ 0.995 µg/mL)	
Cc1ccc2cc(C(=O)NC3CCCCCCC3)[nH]c2c1	0.11 µM (≈ 0.0313 µg/mL)	
